Results published in ChEMBL document CHEMBL1147377, “Knerachelins A and B, antibacterial phenylacylphenols from Knema furfuracea” (1993).
≈ marks a conversion by molar mass, not a printed value. Calls of active or inactive are those of the source. The rule behind the calls is not given here.

Columns and labels:
Salmonella typhimurium = experiment: Antibacterial activity against Salmonella Typhimurium IPL after 24 hrs by agar dilution method; assay type: functional, Salmonella enterica subsp. enterica serovar Typhimurium; conditions: Salmonella enterica
Procedure, shortened: (§1)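 MIC by microplate titration in agar medium (agar dilution). Compounds dissolved in DMSO. Incubation at 37° for 24 h (the 24 h/37° conditions are stated for the bioguiding agar diffusion test against S. aureus 209 P).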

Nucleic Acid [1] = experiment: Induction of phiX174 replicative form 1 template DNA cleavage at 24 ug after 1 hr by propidium iodide staining; assay type: nucleic-acid assay
Procedure, shortened: (§2)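 Reaction at pH 7.5, 15 µl final, with 50 mM sodium cacodylate, 100 ng ΦX174 RF I DNA and CuSO4 120 µM plus sample (24 or 48 µg). Incubated 1 h at 25°, stopped with EDTA. Run on 0.8% agarose at 80 V for 1.5 h in Tris-borate pH 8.0. Stained with propidium iodide 0.5 µg/ml; form II DNA scored.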

Streptococcus = experiment: Antibacterial activity against Streptococcus A Dig 7 after 24 hrs by agar dilution method; assay type: functional; procedure, shortened: as §1
Klebsiella pneumoniae = experiment: Antibacterial activity against Klebsiella pneumoniae IP 7824 caroli after 24 hrs by agar dilution method; assay type: functional; procedure, shortened: as §1
Staphylococcus aureus [2] = experiment: Antibacterial activity against Staphylococcus aureus 209P ATCC 6538 after 24 hrs by agar dilution method; assay type: functional; procedure, shortened: as §1
Streptococcus pneumoniae [3] = experiment: Antibacterial activity against Streptococcus pneumoniae 6254.013 after 24 hrs by agar dilution method; assay type: functional; procedure, shortened: as §1
Escherichia coli [4] = experiment: Antibacterial activity against Escherichia coli V 2019 after 24 hrs by agar dilution method; assay type: functional; procedure, shortened: as §1
Staphylococcus aureus [5] = experiment: Antibacterial activity against Staphylococcus aureus Duc after 24 hrs by agar dilution method; assay type: functional; procedure, shortened: as §1
Staphylococcus aureus [6] = experiment: Antibacterial activity against Staphylococcus aureus Duchaussoy after 24 hrs by agar dilution method; assay type: functional; procedure, shortened: as §1
Escherichia coli [7] = experiment: Antibacterial activity against Escherichia coli NIHJ-JC2 after 24 hrs by agar dilution method; assay type: functional; procedure, shortened: as §1
Serratia marcescens = experiment: Antibacterial activity against Serratia marcescens Guilpin 759 after 24 hrs by agar dilution method; assay type: functional; procedure, shortened: as §1
Staphylococcus aureus [8] = experiment: Antibacterial activity against Staphylococcus aureus IP 8203 after 24 hrs by agar dilution method; assay type: functional; procedure, shortened: as §1
Staphylococcus aureus [9] = experiment: Antibacterial activity against Staphylococcus aureus V. de G. 26109 after 24 hrs by agar dilution method; assay type: functional; procedure, shortened: as §1
Pseudomonas aeruginosa = experiment: Antibacterial activity against Pseudomonas aeruginosa IPA 237 after 24 hrs by agar dilution method; assay type: functional; procedure, shortened: as §1
Staphylococcus aureus [10] = experiment: Antibacterial activity against Staphylococcus aureus ATCC 25923 after 24 hrs by agar dilution method; assay type: functional; conditions: ATCC 25923, 24 h; procedure, shortened: as §1
Klebsiella aerogenes = experiment: Antibacterial activity against Enterobacter aerogenes HM12 after 24 hrs by agar dilution method; assay type: functional; procedure, shortened: as §1
Enterococcus faecium = experiment: Antibacterial activity against Enterococcus faecium ATCC 19581 after 24 hrs by agar dilution method; assay type: functional; conditions: ATCC 19581, 24 h; procedure, shortened: as §1
Enterococcus faecalis = experiment: Antibacterial activity against Enterococcus faecalis ATCC 29212 after 24 hrs by agar dilution method; assay type: functional; conditions: ATCC 29212, 24 h; procedure, shortened: as §1
Streptococcus pneumoniae [11] = experiment: Antibacterial activity against Streptococcus pneumoniae 6176-23F after 24 hrs by agar dilution method; assay type: functional; procedure, shortened: as §1
Streptococcus pneumoniae [12] = experiment: Antibacterial activity against Streptococcus pneumoniae 4314-03 after 24 hrs by agar dilution method; assay type: functional; procedure, shortened: as §1
Nucleic Acid [13] = experiment: Induction of phiX174 replicative form 1 template DNA cleavage at 48 ug after 1 hr by propidium iodide staining; assay type: nucleic-acid assay; procedure, shortened: as §2

Row | SMILES | MIC (Salmonella typhimurium) | MIC (Streptococcus) | MIC (Klebsiella pneumoniae) | MIC (Staphylococcus aureus [2]) | MIC (Streptococcus pneumoniae [3]) | MIC (Escherichia coli [4]) | MIC (Staphylococcus aureus [5]) | MIC (Staphylococcus aureus [6]) | MIC (Escherichia coli [7]) | MIC (Serratia marcescens) | MIC (Staphylococcus aureus [8]) | MIC (Staphylococcus aureus [9]) | MIC (Pseudomonas aeruginosa) | MIC (Staphylococcus aureus [10]) | MIC (Klebsiella aerogenes) | MIC (Enterococcus faecium) | MIC (Enterococcus faecalis) | MIC (Streptococcus pneumoniae [11]) | MIC (Streptococcus pneumoniae [12]) | further results
1 | O=C(CCCCc1ccccc1)c1c(O)cccc1O [KNERACHELIN B] | > 128 µg/mL | 4 µg/mL (≈ 14.8 µM) | > 128 µg/mL | 4 µg/mL (≈ 14.8 µM) | 8 µg/mL (≈ 29.6 µM) | > 128 µg/mL | 4 µg/mL (≈ 14.8 µM) | 4 µg/mL (≈ 14.8 µM) | > 128 µg/mL | > 128 µg/mL | 4 µg/mL (≈ 14.8 µM) | 4 µg/mL (≈ 14.8 µM) | > 128 µg/mL | 4 µg/mL (≈ 14.8 µM) | > 128 µg/mL | 16 µg/mL (≈ 59.2 µM) | 16 µg/mL (≈ 59.2 µM) | 8 µg/mL (≈ 29.6 µM) | 8 µg/mL (≈ 29.6 µM) | Activity (Nucleic Acid [1]): inactive
2 | COc1cc(O)c(C(=O)CCCCc2ccccc2)c(O)c1 [KNERACHELIN A] | > 128 µg/mL | 8 µg/mL (≈ 26.6 µM) | > 128 µg/mL | 8 µg/mL (≈ 26.6 µM) | 8 µg/mL (≈ 26.6 µM) | > 128 µg/mL | 8 µg/mL (≈ 26.6 µM) | 8 µg/mL (≈ 26.6 µM) | > 128 µg/mL | > 128 µg/mL | 8 µg/mL (≈ 26.6 µM) | 8 µg/mL (≈ 26.6 µM) | > 128 µg/mL | 8 µg/mL (≈ 26.6 µM) | > 128 µg/mL | 32 µg/mL (≈ 107 µM) | 32 µg/mL (≈ 107 µM) | 8 µg/mL (≈ 26.6 µM) | 8 µg/mL (≈ 26.6 µM) | Activity (Nucleic Acid [13]): inactive
